This note sets out measurements from ChEMBL document CHEMBL2434866, “Synthesis, antibacterial and antioxidant activities of new 1-alkyl-4-(1-alkyl-4-oxo-1,4-dihydroquinolin-2-yl)pyridinium bromides” (2013).

For assay [1], the system named is Staphylococcus aureus. Put plainly: Antibacterial activity against Staphylococcus aureus ATCC 25923 assessed as growth inhibition after 18 to 24 hrs by microdilution assay. Format: functional. In a few lines:
(§1)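 Broth microdilution MIC in LB medium at pH 7.2. Compounds came from DMSO stocks and were serially diluted from 1000 to 7.8 (final). Inoculum was mid-log cells diluted to OD600 0.004 (about 5 × 10^5 CFU/mL). Plates were incubated at 37 °C for 18–24 h. MIC was the last dilution without visible turbidity. Controls were DMSO solvent, medium ± antibiotic, and ampicillin.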
A general note: Dilution methods test growth across graded concentrations, often in twofold steps.

Assay [2] deals with Proteus vulgaris. Description: Antibacterial activity against Proteus vulgaris ATCC 13315 assessed as growth inhibition after 18 to 24 hrs by microdilution assay. Format: functional. In a few lines:
as §1

Assay [3] in a line: Antioxidant activity assessed as trolox equivalent of ferric ion reducing activity using fe2+-TPTZ at 1 mg/ml after 20 mins by FRAP assay. Format: functional. In a few lines: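 Sample at 1 mg/mL was mixed with reagent, kept 20 min at room temperature, and read at 595 nm against a water blank. Triplicates were corrected for reagent and sample blanks. TEAC came from a five-point Trolox calibration curve.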

The subject of assay [4] is Radical scavenging activity. Description: Antioxidant activity assessed as DPPH radical scavenging activity after 50 mins. Format: functional. In a few lines:
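DPPH• in methanol was mixed 1:1 with sample at five final concentrations (6.25–100.00), vortexed, and kept 50 min at room temperature. Absorbance was read at 517 nm and plotted against concentration, with reagent-blank and solvent controls. SC50 was read from the graph as the concentration halving the initial DPPH•.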
A general note: DPPH is a stable violet radical that fades when it is reduced.

Assay [5] concerns Enterococcus faecalis. Put plainly: Antibacterial activity against Enterococcus faecalis ATCC 29212 assessed as growth inhibition after 18 to 24 hrs by microdilution assay. Format: functional. In short, it runs like this:
as §1

Assay [6] concerns Bacillus spizizenii. Put plainly: Antibacterial activity against Bacillus subtilis ATCC 6633 assessed as growth inhibition after 18 to 24 hrs by microdilution assay. Format: functional. In short, it runs like this: as §1
For assay [7], the system named is Pseudomonas aeruginosa. Description: Antibacterial activity against Pseudomonas aeruginosa ATCC 27853 assessed as growth inhibition after 18 to 24 hrs by microdilution assay. Format: functional. In a few lines:
as §1

For assay [8], the system named is Klebsiella pneumoniae. Description: Antibacterial activity against Klebsiella pneumoniae ATCC 13883 assessed as growth inhibition after 18 to 24 hrs by microdilution assay. Format: functional. In short, it runs like this: as §1
The subject of assay [9] is Staphylococcus aureus. Put plainly: Antibacterial activity against Staphylococcus aureus ATCC 25923 assessed as growth inhibition at 100 ug/mL after 18 to 24 hrs by microdilution assay. Format: functional, organism-based.
Assay [10] relates to Proteus vulgaris. Put plainly: Antibacterial activity against Proteus vulgaris ATCC 13315 assessed as growth inhibition at 100 ug/mL after 18 to 24 hrs by microdilution assay. Format: functional, organism-based.
Assay [11] deals with Bacillus spizizenii. Description: Antibacterial activity against Bacillus subtilis ATCC 6633 assessed as growth inhibition at 100 ug/mL after 18 to 24 hrs by microdilution assay. Format: functional.
Assay [12] deals with Pseudomonas aeruginosa. Put plainly: Antibacterial activity against Pseudomonas aeruginosa ATCC 27853 assessed as growth inhibition at 100 ug/mL after 18 to 24 hrs by microdilution assay. Format: functional, organism-based.
The subject of assay [13] is Enterococcus faecalis. Put plainly: Antibacterial activity against Enterococcus faecalis ATCC 29212 assessed as growth inhibition at 100 ug/mL after 18 to 24 hrs by microdilution assay. Format: functional, organism-based.
The subject of assay [14] is Klebsiella pneumoniae. Put plainly: Antibacterial activity against Klebsiella pneumoniae ATCC 13883 assessed as growth inhibition at 100 ug/mL after 18 to 24 hrs by microdilution assay. Format: functional, organism-based.

Active and inactive are the calls of the source. The calls are words filed in the database; no cut-off is given here.

As for `CCCCCCCCCCCCCn1c(-c2cc[n+](CCCCCCCCCCCCC)cc2)cc(=O)c2ccccc21.[Br-]`, the MIC in assay [1], in assay [2], in assay [5], in [6], in [7] and in [8] was 250 µg/mL each time. Further, the Activity in assay [3] was determined as 53 equiv. In assay [4], the SC50 turned out to be 45 µg/mL.

Turning to `CCCCCCCn1c(-c2cc[n+](CCCCCCC)cc2)cc(=O)c2ccccc21.[Br-]`, the MIC (usually the lowest concentration that inhibits growth of the organism) came out at 31.2 µg/mL in [1]; 125 µg/mL in assay [2]; 62.5 µg/mL in assay [5]; 62.5 µg/mL in [6]; 62.5 µg/mL in assay [7]; 62.5 µg/mL in [8]. In addition, the Activity in assay [3] came out at 59 equiv. The SC50 in assay [4] is 56 µg/mL.

`CCCCCn1c(-c2cc[n+](CCCCC)cc2)cc(=O)c2ccccc21.[Br-]`: the MIC in [1] was 15.6 µg/mL; in [2], 62.5 µg/mL; in assay [5] it was 62.5 µg/mL; in [6] it was 62.5 µg/mL; in assay [7], 15.6 µg/mL; in assay [8], 31.2 µg/mL. Besides, in assay [3], the Activity was 94 equiv. The SC50 in assay [4] was found to be 112 µg/mL.

For `CCCCCCn1c(-c2cc[n+](CCCCCC)cc2)cc(=O)c2ccccc21.[Br-]`, the MIC in assay [1] was determined as 7.8 µg/mL; in assay [2], 62.5 µg/mL; in assay [5], 31.2 µg/mL; in assay [6], 31.2 µg/mL; in [7], 7.8 µg/mL; in [8] it was 15.6 µg/mL. For the same compound, the Activity in assay [3] was determined as 141 equiv. Moreover, the SC50 in assay [4] worked out at 56 µg/mL.

Regarding `CCCCCCCCCn1c(-c2cc[n+](CCCCCCCCC)cc2)cc(=O)c2ccccc21.[Br-]`, the MIC worked out at 31.2 µg/mL in assay [1]; 31.2 µg/mL in [2]; 62.5 µg/mL in assay [5]; 62.5 µg/mL in assay [6]; 62.5 µg/mL in assay [7]; 31.2 µg/mL in assay [8]. Also, in [3], the Activity came out at 59 equiv. The SC50 in assay [4] worked out at 55 µg/mL.

Regarding `CCCCCCCCCCCCn1c(-c2cc[n+](CCCCCCCCCCCC)cc2)cc(=O)c2ccccc21.[Br-]`, the minimal inhibitory concentration (MIC) stood at 125 µg/mL in [1]; 125 µg/mL in assay [2]; 125 µg/mL in assay [5]; 250 µg/mL in assay [6]; 125 µg/mL in assay [7]; 125 µg/mL in assay [8]. Further, the Activity in [3] was 39 equiv. Further, the SC50 in assay [4] was 82 µg/mL.

Consider `CCCCCCCCCCCCCCCn1c(-c2cc[n+](CCCCCCCCCCCCCCC)cc2)cc(=O)c2ccccc21.[Br-]`, for which the MIC was 500 µg/mL in [1]; 500 µg/mL in [2]; 250 µg/mL in assay [5]; 500 µg/mL in [6]; 500 µg/mL in assay [7]; 250 µg/mL in [8]. In addition, the Activity in [3] was 66 equiv. In addition, in [4], the SC50 is 133 µg/mL.

For `CCCCCCCCn1c(-c2cc[n+](CCCCCCCC)cc2)cc(=O)c2ccccc21.[Br-]`, the MIC in assay [1] was 15.6 µg/mL; in [2], 31.2 µg/mL; in assay [5], 62.5 µg/mL; in assay [6], 31.2 µg/mL; in assay [7] it was 31.2 µg/mL; in [8] it was 31.2 µg/mL. Further, in [3], the Activity turned out to be 59 equiv. Also, the SC50 in assay [4] is 85 µg/mL.

In the case of `O=c1cc(-c2ccncc2)[nH]c2ccccc12`, the Activity in [3] turned out to be 46 equiv. Further, the SC50 in assay [4] amounted to 133 µg/mL.

Consider `CCCCCCCCCCn1c(-c2cc[n+](CCCCCCCCCC)cc2)cc(=O)c2ccccc21.[Br-]`, for which the MIC in assay [1] is 62.5 µg/mL; in [2], 62.5 µg/mL; in [5], 125 µg/mL; in assay [6] it was 62.5 µg/mL; in assay [7], 31.2 µg/mL; in assay [8], 62.5 µg/mL. Further, in assay [3], the Activity was determined as 40 equiv. The SC50 in [4] amounted to 78 µg/mL.

With `CC1(C)S[C@@H]2[C@H](NC(=O)[C@H](N)c3ccccc3)C(=O)N2[C@H]1C(=O)O`, the “growth inhibition (GI)” value in [9], in assay [10], in assay [11], in [12], in assay [13] and in assay [14] was “Active” throughout.

Take `CCCCCCCCCCCn1c(-c2cc[n+](CCCCCCCCCCC)cc2)cc(=O)c2ccccc21.[Br-]`: the MIC is 62.5 µg/mL in assay [1]; 31.2 µg/mL in [2]; 125 µg/mL in assay [5]; 125 µg/mL in [6]; 62.5 µg/mL in assay [7]; 125 µg/mL in [8]. Besides, the Activity in [3] stood at 44 equiv. The SC50 in assay [4] was 72 µg/mL.

In the case of `CCCCCCCCCCCCCCn1c(-c2cc[n+](CCCCCCCCCCCCCC)cc2)cc(=O)c2ccccc21.[Br-]`, the MIC in assay [1] was 500 µg/mL; in assay [2], 500 µg/mL; in assay [5], 250 µg/mL; in assay [6], 500 µg/mL; in assay [7], 500 µg/mL; in [8], 500 µg/mL. Also, the Activity in [3] worked out at 14 equiv. Besides, the SC50 in assay [4] was determined as 72 µg/mL.

Consider `Nc1ccccc1C(=O)/C=C/c1ccncc1`, for which, in [3], the Activity was 43 equiv. For the same compound, in [4], the SC50 was 130 µg/mL.
